Data set [1] deals with KRAS^G12D (Homo sapiens, UniProt P01116, G12D). Kind of data set: SOS-catalyzed guanine nucleotide exchange. The data set is classed as biochemical.
Data set [2] can be described thus: Cell homogenate stability assay. The format is in vitro ADME. As to conditions: human; for half-life at 1 µM: HeLa cell homogenate. In a few lines:
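HeLa cells suspended at 1 × 10^6 cells/mL, probe-sonicated on ice until homogeneous, then frozen at −20 °C until use. Peptides incubated with the homogenate (1 × 10^6 cells/mL equivalent). Loss of parent peptide over increasing time quantified by LC-MS/MS.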

For data set [3], the system named is pERK, AsPC-1 cells. The data set is described as follows: AlphaScreen pERK assay in AsPC-1 cells. The format is cell-based. As to conditions: for IC50: pERK. In a few lines: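 AsPC-1 cells grown in RPMI 1640 (GlutaMAX, HEPES) with 10% FBS and penicillin/streptomycin. Seeded at 15 000 cells/well and held overnight at 37 °C, 5% CO2, then switched to serum-free medium. Compound dose-response series added acoustically, then incubated 2 and 18 h. Cells washed with DPBS and lysed with protease inhibitors. pERK (615 nm) and total ERK (535 nm) read by AlphaScreen SureFire multiplex. pERK/total ERK ratio fitted to 4-parameter logistic.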
For orientation: Alpha assays give light when donor and acceptor beads are brought close together.

Data set [4] relates to HeLa cells. The data set is described as follows: NanoClick cell permeability assay. The data set is classed as in vitro ADME, Human.
The subject of data set [5] is pERK, A375 cells. The data set is described as follows: AlphaScreen pERK counter screen in A375 cells. The format is cell-based.
The test system of data set [6] is AsPC-1 cells. Kind of data set: LDH release. The data set is classed as cell-based. As to conditions: 18 h LDH release assay. In a few lines: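 AsPC-1 cells seeded at 15 000/well overnight, then dosed with a compound titration in serum-free medium at 37 °C, 5% CO2. At 18 h post dose, part of the medium was transferred and mixed 1:1 with CytoTox-ONE reagent. Plates shaken 45 min at ambient temperature and fluorescence read (ex 560/em 590 nm). Dose-response curves fitted to 4-parameter logistic.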
On the technique in general: LDH leaks from cells whose membrane has failed.

Where [7] appears, read: read-out: AlphaScreen (AsPC-1) 2 h IC50, AsPC-1, 2 h.
[8] abbreviates: read-out: AlphaScreen (AsPC-1) 18 h IC50, AsPC-1, 18 h.
The mark [9] stands for this setting: read-out: NanoClick (HeLa) 4 h EC50, 4 h.
The mark [10] stands for this setting: read-out: NanoClick (HeLa) 18 h EC50, 18 h.

From paper PMC9289880 (Journal of Medicinal Chemistry, 2022) come the findings set out here.

Each structure is given as a SMILES string. Read-outs that look alike come from different tables or passages of the source. *1 amine or outer side, *2 acyl side, *3 side chain or, on linkers, in order; H or OH if unused. Where a SMILES comes first, the peptide text is derived from it. Bridges are numbered along the chain shown (N, C = ends). [ ]: non-standard residue; d: D form. Pro(3R-Ph) = O=C(O)[C@H]1NCC[C@@H]1c1ccccc1; Bip = N[C@@H](Cc1ccc(-c2ccccc2)cc1)C(=O)O; αMeS = C[C@](N)(CO)C(=O)O; CH2 = C([*:1])[*:2]

In general, IC50 refers to the midpoint of a concentration-inhibition curve. As a reminder, the half-life is how long it takes for the measured level to halve. Read a high half-life as slow loss. What is called EC50 is the midpoint of the concentration-response curve.

KRAS^G12D, sequence (P01116 1-188 isoform P01116-2 G12D): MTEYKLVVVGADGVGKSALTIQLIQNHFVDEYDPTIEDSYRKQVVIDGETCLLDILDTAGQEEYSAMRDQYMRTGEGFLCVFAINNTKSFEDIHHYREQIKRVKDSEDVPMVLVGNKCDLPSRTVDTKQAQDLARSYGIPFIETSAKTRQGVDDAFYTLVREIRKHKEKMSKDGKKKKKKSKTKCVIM

Take `CC[C@H](C)[C@@H]1NC(=O)[C@H](Cc2ccc(-c3ccccc3)cc2)NC(=O)[C@H](CC(C)C)NC(=O)[C@@H]2[C@@H](c3ccccc3)CCN2C(=O)[C@H](NC(=O)[C@H](CCCNC(=N)N)NC(=O)[C@H](CCCNC(=N)N)NC(=O)[C@H](CCCCN=[N+]=[N-])NC(C)=O)CSCSC[C@@H](C(=O)N[C@@H](CCCNC(=N)N)C(=O)N[C@@H](CCCNC(=N)N)C(N)=O)NC(=O)[C@H](C(C)C)NC(=O)[C@@H]2CCCN2C(=O)[C@H](CC(=O)O)NC(=O)[C@H](Cc2ccc(O)cc2)NC(=O)[C@H](CO)NC1=O` [peptide 6, Ac-Lys(N3)-RR-cyclo(c(methylene)-Prot3Ph-L-Bip-ISYDPVC)-RR-NH2]: the IC50 in data set [1] is < 1 nM; in data set [3] (setting [7]) it was 2700 nM; in data set [3] (setting [8]), 19000 nM. Moreover, in data set [1], the “SOS GNE potency / binding, in words” value is “subnanomolar”. Moreover, in data set [2], the half-life at 1 µM is > 6.2 h. In addition, the “fold improved cellular activity at 2 h versus 18 h” value in data set [3] (AsPC-1 pERK) is listed as 6 fold. Moreover, the “NanoClick permeability at 4 h, in words” value in data set [4] (4 h) is “limited permeability”. In data set [4] (18 h), the “NanoClick permeability at 18 h, in words” value was “much-increased permeability”. The EC50 was found to be 7320 nM in data set [4] (setting [9]) and 199 nM in data set [4] (setting [10]).
`CC[C@H](C)[C@@H]1NC(=O)[C@H](Cc2ccc(-c3ccccc3)cc2)NC(=O)[C@H](CC(C)C)NC(=O)[C@@H]2[C@@H](c3ccccc3)CCN2C(=O)[C@H](NC(=O)[C@@H](CCCNC(=N)N)NC(=O)[C@@H](CCCNC(=N)N)NC(C)=O)CSCSC[C@@H](C(=O)N[C@H](CCCNC(=N)N)C(=O)N[C@H](CCCNC(=N)N)C(N)=O)NC(=O)[C@H](C(C)C)NC(=O)[C@@H]2CCCN2C(=O)[C@H](CC(=O)O)NC(=O)[C@H](Cc2ccc(O)cc2)NC(=O)[C@](C)(CO)NC1=O` [peptide 7, Ac-rr-cyclo(c(methylene)-Prot3Ph-L-Bip-I-aMeS-YDPVC)-rr-NH2] (Ac-[dR][dR][dC][Pro(3R-Ph)]L[Bip]I[αMeS]YDPVC[dR][dR]-NH2; linker 3-13 via CH2): the “SOS GNE potency / binding, in words” value in data set [1] is given as “subnanomolar”. For the same compound, the half-life in data set [2] (tissue homogenate) is > 6.2 h. In addition, the IC50 in data set [3] (setting [7]) was 3800 nM; in data set [3] (setting [8]) it was 3900 nM. Moreover, the “activity in A375 counter screen, in words” value in data set [5] is “no LDH release or activity”. The “LDH release / membrane integrity, in words” value in data set [6] is reported as “no LDH release”.
As to `CC[C@H](C)[C@@H]1NC(=O)[C@H](Cc2ccc(-c3ccccc3)cc2)NC(=O)[C@H](CC(C)C)NC(=O)[C@@H]2[C@@H](c3ccccc3)CCN2C(=O)[C@H](NC(=O)[C@@H](CCCNC(=N)N)NC(=O)[C@@H](CCCNC(=N)N)NC(=O)[C@H](CCCCN=[N+]=[N-])NC(C)=O)CSCSC[C@@H](C(=O)N[C@H](CCCNC(=N)N)C(=O)N[C@H](CCCNC(=N)N)C(N)=O)NC(=O)[C@H](C(C)C)NC(=O)[C@@H]2CCCN2C(=O)[C@H](CC(=O)O)NC(=O)[C@H](Cc2ccc(O)cc2)NC(=O)[C@](C)(CO)NC1=O` [peptide 9, Ac-Lys(N3)-rr-cyclo(c(methylene)-Prot3Ph-L-Bip-I-aMeS-YDPVC)-rr-NH2], the figures for the IC50 in data set [1], in data set [3] (setting [7]) and in data set [3] (setting [8]) were < 1 nM, 6200 nM and 6800 nM, respectively. For the same compound, the half-life at 1 µM in data set [2] was > 6.2 h. In addition, the EC50 in data set [4] (setting [9]) came to 1490 nM; in data set [4] (setting [10]) it was 148 nM; in data set [4] (read-out: NanoClick permeability EC50 at 4 h, 4 h) it was 1500 nM; in data set [4] (read-out: NanoClick permeability EC50 at 18 h, 18 h), 150 nM.
